Only a sample is shown.
PGC1a Ac signal: raises PGC1a acetylation signal in U2OS cells. U2OS PGC1a acetylation AlphaScreen, overnight. activation, % at 15.6 µM. hit rate 0.21% among 350,000;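 active = every replicate reaching activation of at least 50%, whatever the mean replicate activation; inconclusive = replicates that disagree or another doubt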;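 also: hits raise the AlphaScreen acetylation signal above neutral controls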
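Test system: U2OS cells expressing flag-PGC1a plus GCN5; Amount: 7000 U2OS cells per well; Compound: single test concentration per compound; Incubation: compound overnight at 37 °C, each detection step 1 h RT; Signal: AlphaScreen lysate read.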
Hep G6PC suppr: hepatocyte G6PC expression change via PGC-1a acetylation activation. G6PC suppression (normalized activity, % of positive control; higher = more suppression), % at 26 µM. 240 tested, under 10 active. primary mouse hepatocytes, G6PC mRNA qPCR, forskolin. AID 743463. shares compounds with PGC1a Ac signal;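 active = dose curves showing G6PC suppression whose half-maximal dose is at most twice the top valid dose; inconclusive = flat curves with moderate negative activity, or unreliable fits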;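 also: G6PC expression relative to GAPDH housekeeping gene as delta delta Ct; 0% = median of neutral control wells and 100% = median of positive control wells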
PCK1 hep suppr: PGC-1a acetylation activator altering hepatocyte PCK1 expression; PCK1 expression decrease, unspecified at 26 µM; AID 743465; 230 tested, under 10 active; primary mouse hepatocytes, PCK1 mRNA qPCR, forskolin-stimulated; shares compounds with PGC1a Ac signal;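 active = compounds lowering PCK1 expression whose fitted half-maximal concentration is at most twice the top tested dose; inconclusive = flat fit with moderate opposite-direction effect, or poor fit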;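 also: values are delta delta Ct of PCK1 relative to GAPDH; higher delta delta Ct means lower PCK1 expression so positive values indicate hits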
Hep PGC-1a down: PGC-1a acetylation activators affecting PGC-1a expression in hepatocytes. max activity (PGC-1a expression decrease), %. shares compounds with PGC1a Ac signal. AID 743467. primary mouse hepatocytes, PGC-1a mRNA qPCR, forskolin; top dose 26 µM. 240 tested, under 10 active;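 active = compound lowering PGC-1a expression with fitted half-maximal concentration at most twice its top tested dose; inconclusive = flat curve with moderate opposite-direction effect, or poor fit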;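 also: 0% = neutral control wells median and 100% = positive control wells median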
Active calls of the source: *.

C=C1C(=O)OC2CC(C)C3C=CC(=O)C3(C)C(O)C12 (stereo not drawn) was read as PGC1a Ac signal -42.3.
Screening CC(O)C1C=CC=CC(=O)OC2CC3OC4C5OC5(C)C(O)CC4(COC(=O)C(O)C(C)CCO1)C2(C)C31CO1 (stereo not drawn) returned PGC1a Ac signal -86.9.
`CCCCN1C(=O)NC(=O)C2(Cc3c(nc4c(C)cccn4c3=O)N3CCc4ccccc4C32)C1=O` (stereo not drawn) gave PGC1a Ac signal 67.6*.
CCOC(=O)C1=Nc2ccccc2/C1=C\c1c(O)n(C)c(=O)n(C)c1=O was read as PGC1a Ac signal -43.0.
`NC(=O)c1cn(C2OC(CO)C(O)C2O)c2ncnc(N)c12` (stereo not drawn) gave PGC1a Ac signal -45.7.
`Cc1ccc(OC(=O)N(C)C[C@H]2OCc3ccccc3-c3c(n(C)c4ccccc34)C(=O)N([C@H](C)CO)C[C@H]2C)cc1` gave PGC1a Ac signal 228.8*, Hep G6PC suppr 91.8, PCK1 hep suppr 101 and Hep PGC-1a down 157.7.
For COc1ccc(Oc2cc(NC(=O)c3nn(C)cc3[N+](=O)[O-])cc([N+](=O)[O-])c2)cc1 the results were PGC1a Ac signal -78.1.
For CC1CCOC(=O)C=CC=CC(=O)OC2CC3OC4C5OC5(C)C(O)CC4(COC(=O)C1O)C2(C)C31CO1 (stereo not drawn) the results were PGC1a Ac signal -76.8.
For CC12CCC(O)CC1CCC1C2CCC2(C)C(C3=CC(=O)OC3)CCC12O (stereo not drawn) the results were PGC1a Ac signal -79.9.
`C[C@H]1CCC/C=C/C2C[C@H](O)CC2[C@H](O)/C=C/C(=O)O1` (stereo partly drawn) gave PGC1a Ac signal -72.2.
`O=c1[nH]c2ccccc2n1C1CCN(C(CCc2ccccc2)c2nnnn2Cc2ccccc2)CC1` (stereo not drawn) gave PGC1a Ac signal -103.5.
Screening CNc1cc(Cl)c2nonc2c1[N+](=O)[O-] returned PGC1a Ac signal -68.2.
`CC(C)(C)n1nnnc1C(CCc1ccccc1)N1CCC2(CC1)C(=O)NCN2c1ccccc1` (stereo not drawn) gave PGC1a Ac signal 71.5*.
For CC(=O)OC1CC2OC3C=C(C)CCC3(C)C1(C)C21CO1 (stereo not drawn) the results were PGC1a Ac signal -87.2.
For CC(=O)O[C@H]1C[C@@H]2OC3C=C(C)CCC3(C)[C@@]1(C)[C@@]21CO1 (stereo partly drawn) the results were PGC1a Ac signal -83.8.
For CC1=CC2OC3CC4OC(=O)C=CC=CC(C(C)O)OCC(O)C5(C)OC5C(=O)OCC2(CC1O)C4(C)C31CO1 (stereo not drawn) the results were PGC1a Ac signal -87.1.
CSCCC(c1nnnn1-c1c(C)cccc1C)N1CCC(n2c(=O)[nH]c3ccccc32)CC1 (stereo not drawn) was read as PGC1a Ac signal 89.2*, Hep G6PC suppr inactive, PCK1 hep suppr 775 and Hep PGC-1a down 148.8.
`COc1ccccc1OCC(=O)Nc1ccc(Cl)cc1C(=O)c1ccccc1` gave PGC1a Ac signal inconclusive, Hep G6PC suppr 23.5, PCK1 hep suppr 79.7 and Hep PGC-1a down 58.4.
`C=C1C(=O)OC2C1CCC(C)C1(O)C=CC(=O)C21C` (stereo not drawn) gave PGC1a Ac signal 115.4*.
CC1CCC[C@H](O)CCCCCc2cc(O)cc(O)c2C(=O)O1 (stereo partly drawn) was read as PGC1a Ac signal -46.8.
`CC1=CC2OC3CC4OC(=O)C=CC=CC(=O)OCCC(C)C(O)C(=O)OCC2(CC1)C4(C)C31CO1` (stereo not drawn) gave PGC1a Ac signal -77.4.
CC1CCCN(CC(=O)N2CCCc3ccccc32)C1 (stereo not drawn) was read as PGC1a Ac signal -43.3.
Screening CCC1CN2CCc3cc(OC)c(OC)cc3C2CC1CC1NCCc2c1[nH]c1ccc(O)cc21 (stereo not drawn) returned PGC1a Ac signal -70.5.
For CC1CCC/C=C/C2CC(O)CC2C(O)/C=C/C(=O)O1 (stereo not drawn) the results were PGC1a Ac signal -72.6.
`CN1CCN(c2ccc([N+](=O)[O-])c3no[n+]([O-])c23)CC1` gave PGC1a Ac signal -63.5.
Screening CN1C(=O)/C(=C\c2ccc(N3CCCCC3)o2)C(=O)NC1=S returned PGC1a Ac signal 53.9*.
O=C1NCN(c2ccccc2)C12CCN(C(c1cccc3ccccc13)c1nnnn1C1CCCCC1)CC2 (stereo not drawn) was read as PGC1a Ac signal 67.5*, Hep G6PC suppr -9.2, PCK1 hep suppr 44.8 and Hep PGC-1a down inconclusive.
Screening COc1ccc(CC2C(=O)NC(C)C(=O)N(C)C3C(=O)N(C)C(Cc4ccc(O)c(c4)Oc4ccc(cc4)C3O)C(=O)NC(C)C(=O)NC(C)C(=O)N2C)cc1 (stereo not drawn) returned PGC1a Ac signal -76.1.
CN(C)CCN=Cc1c(O)n(Cc2ccco2)c(=O)[nH]c1=O was read as PGC1a Ac signal 82.2*.
For O=c1[nH]c(=S)n(Cc2ccco2)c(O)c1C=NCc1cccs1 the results were PGC1a Ac signal -41.2.
Cc1cccc(C)c1-n1nnnc1C(c1cccs1)N1CCC(n2c(=O)[nH]c3ccccc32)CC1 (stereo not drawn) was read as PGC1a Ac signal inconclusive, Hep G6PC suppr 401.5, PCK1 hep suppr 251 and Hep PGC-1a down 377.3.
For Cc1ccc(C[n+]2c(-c3ccc(C)cc3)cc(-c3ccc(C)cc3)cc2-c2ccc(C)cc2)cc1 the results were PGC1a Ac signal -67.2.
For Cc1ccc(CS(=O)(=O)CCC(=O)N2CCC3(CC2)OCCO3)cc1 the results were PGC1a Ac signal -44.2.
For CC1CC(C)(O)CC(C(O)CC2CC(=O)NC(=O)C2)C1=O (stereo not drawn) the results were PGC1a Ac signal -76.9.
CC(N)C(=O)NC1C2C(=C(O)CC(O)C2O)C(=O)OC1(C)C(Cl)Cl (stereo not drawn) was read as PGC1a Ac signal -74.0.
CC[C@H](C)[C@@H]1NC(=O)CNC(=O)c2csc(n2)[C@H](C(C)(C)O)OC(=O)C(C)(C)[C@H](CCCC(C)(Cl)Cl)OC(=O)c2csc1n2 was read as PGC1a Ac signal -59.7.
For C[C@H]1[C@@H](OS(=O)(=O)O)C[C@@H]2C[C@H]([C@@H](O)c3cc(=O)[nH]c(=O)[nH]3)NC3=NC[C@H]1N32 the results were PGC1a Ac signal -93.5.
Screening COc1cccc(C(c2nnnn2C2CCCCC2)N2CCC3(CC2)C(=O)NCN3c2ccccc2)c1OC (stereo not drawn) returned PGC1a Ac signal 71.6*.
For Cc1ccc2c(c1)CC1(CN2C)C(=O)NC(=O)N(C(C)C)C1=O (stereo not drawn) the results were PGC1a Ac signal 50.8*.
